Assay results reported in article PMC3115441 (Chemical biology & drug design, 2011).
“Also recorded” adds a separate entry of the source. Where two headings read alike, the source gives them in different places.

What was measured:
Dopamine 2 (D2) = Dopamine 2 (D2) (Homo sapiens, UniProt P14416); assay: NIMH-PDSP radioligand binding, D2
[1] = test system: Metrazol-induced clonic seizures; assay: Subcutaneous Metrazol seizure threshold test; type: in vivo, mice; conditions: for scMET (30) N/F, animals active over tested: 30 mg/kg; for scMET (100) N/F, animals active over tested: 100 mg/kg; for scMET (300) N/F, animals active over tested: 300 mg/kg
[2] = test system: PCP site of the NMDA receptor complex; assay: [3H]; type: binding, rat; conditions: for % inhibition of 1 nM [3H] (+)-MK-801: compound at 10 μM (10,000 nM); for IC50: rat forebrain homogenate, 1 nM (+)-[3H]MK-801; for Ki: read-out: NMDA affinity Ki, calculated by Cheng and Prusoff equation
In short: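 Washed rat forebrain homogenate (30 ug/mL protein) in 10 mM HEPES, pH 7.4, with 1 nM (+)-[3H]MK-801, 100 uM glutamate, 30 uM glycine and varied competitor concentrations. Nonspecific binding was set with 30 uM (+)-MK-801. Incubation ran 2 h at room temperature, then vacuum filtration onto GF/B filters, three buffer washes and scintillation counting.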

Dopamine 1 (D1) = Dopamine 1 (D1) (Homo sapiens, UniProt P21728); assay: NIMH-PDSP radioligand binding, D1
Chain of Dopamine 1 (D1) (P21728 whole entry): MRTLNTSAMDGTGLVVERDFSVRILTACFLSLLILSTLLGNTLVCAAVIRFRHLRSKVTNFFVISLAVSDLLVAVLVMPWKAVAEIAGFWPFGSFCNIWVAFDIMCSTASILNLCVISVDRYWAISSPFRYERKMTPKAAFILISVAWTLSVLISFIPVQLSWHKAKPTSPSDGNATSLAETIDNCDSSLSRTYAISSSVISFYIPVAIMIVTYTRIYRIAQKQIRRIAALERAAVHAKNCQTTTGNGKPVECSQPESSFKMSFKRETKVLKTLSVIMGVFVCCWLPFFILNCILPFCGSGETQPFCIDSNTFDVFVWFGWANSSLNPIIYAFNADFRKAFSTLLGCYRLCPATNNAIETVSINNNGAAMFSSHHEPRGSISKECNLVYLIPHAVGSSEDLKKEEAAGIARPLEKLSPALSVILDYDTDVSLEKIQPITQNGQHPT

Sigma2 = target: T1, Sigma2 (Rattus norvegicus, UniProt Q5U3Y7); assay: NIMH-PDSP radioligand binding, Sigma-2
T1 sequence (Q5U3Y7 1-176): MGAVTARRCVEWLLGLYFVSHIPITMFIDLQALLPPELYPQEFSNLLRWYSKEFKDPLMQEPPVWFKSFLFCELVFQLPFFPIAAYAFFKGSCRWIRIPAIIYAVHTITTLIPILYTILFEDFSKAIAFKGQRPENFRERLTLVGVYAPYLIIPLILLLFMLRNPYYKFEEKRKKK

[3] = target: Serotonin Transporter (SERT) (Homo sapiens, UniProt P31645); assay: NIMH-PDSP radioligand binding, SERT
Chain of Serotonin Transporter (SERT) (P31645 whole entry): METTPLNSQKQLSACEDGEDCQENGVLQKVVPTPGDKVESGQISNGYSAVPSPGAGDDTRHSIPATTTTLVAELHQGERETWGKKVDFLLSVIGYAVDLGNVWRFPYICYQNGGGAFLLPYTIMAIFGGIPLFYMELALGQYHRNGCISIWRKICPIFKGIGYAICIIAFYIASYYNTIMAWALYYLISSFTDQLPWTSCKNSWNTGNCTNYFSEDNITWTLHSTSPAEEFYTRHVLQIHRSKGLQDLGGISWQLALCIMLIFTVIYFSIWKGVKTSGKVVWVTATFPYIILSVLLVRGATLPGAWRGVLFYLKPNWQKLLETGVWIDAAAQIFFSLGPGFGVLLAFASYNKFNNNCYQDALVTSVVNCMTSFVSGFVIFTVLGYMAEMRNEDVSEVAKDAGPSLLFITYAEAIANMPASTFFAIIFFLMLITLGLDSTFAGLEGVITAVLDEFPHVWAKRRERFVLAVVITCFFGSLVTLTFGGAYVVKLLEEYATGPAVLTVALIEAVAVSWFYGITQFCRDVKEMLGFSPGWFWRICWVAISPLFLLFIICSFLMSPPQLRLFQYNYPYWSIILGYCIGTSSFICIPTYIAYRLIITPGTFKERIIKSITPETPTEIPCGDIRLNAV

Sigma1 = Sigma1 (Rattus norvegicus, UniProt Q9R0C9); assay: NIMH-PDSP radioligand binding, Sigma-1
Chain of Sigma1 (Q9R0C9 whole entry): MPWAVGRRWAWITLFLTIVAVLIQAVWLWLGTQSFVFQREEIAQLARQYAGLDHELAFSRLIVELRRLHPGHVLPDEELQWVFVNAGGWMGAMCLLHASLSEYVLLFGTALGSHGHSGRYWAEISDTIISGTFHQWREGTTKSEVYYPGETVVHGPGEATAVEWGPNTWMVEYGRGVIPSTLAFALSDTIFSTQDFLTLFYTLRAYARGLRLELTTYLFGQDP

[4] = target: κ- opioid receptors (KOR) (Rattus norvegicus, UniProt P34975); assay: NIMH-PDSP radioligand binding, KOR
Chain of κ- opioid receptors (KOR) (P34975 whole entry): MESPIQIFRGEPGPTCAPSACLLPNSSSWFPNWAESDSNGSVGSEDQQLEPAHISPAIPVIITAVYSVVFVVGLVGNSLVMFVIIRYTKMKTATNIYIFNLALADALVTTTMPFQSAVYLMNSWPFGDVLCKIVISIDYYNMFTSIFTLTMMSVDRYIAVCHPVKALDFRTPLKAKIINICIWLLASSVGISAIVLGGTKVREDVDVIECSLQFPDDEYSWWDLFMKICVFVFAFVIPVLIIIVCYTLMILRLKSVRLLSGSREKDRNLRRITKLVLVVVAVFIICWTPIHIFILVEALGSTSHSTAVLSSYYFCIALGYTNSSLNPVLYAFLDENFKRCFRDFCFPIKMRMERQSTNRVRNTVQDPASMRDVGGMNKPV

[5] = target: Norepinephrine Transporter (NET) (Homo sapiens, UniProt P23975); assay: NIMH-PDSP radioligand binding, NET
Chain of Norepinephrine Transporter (NET) (P23975 whole entry): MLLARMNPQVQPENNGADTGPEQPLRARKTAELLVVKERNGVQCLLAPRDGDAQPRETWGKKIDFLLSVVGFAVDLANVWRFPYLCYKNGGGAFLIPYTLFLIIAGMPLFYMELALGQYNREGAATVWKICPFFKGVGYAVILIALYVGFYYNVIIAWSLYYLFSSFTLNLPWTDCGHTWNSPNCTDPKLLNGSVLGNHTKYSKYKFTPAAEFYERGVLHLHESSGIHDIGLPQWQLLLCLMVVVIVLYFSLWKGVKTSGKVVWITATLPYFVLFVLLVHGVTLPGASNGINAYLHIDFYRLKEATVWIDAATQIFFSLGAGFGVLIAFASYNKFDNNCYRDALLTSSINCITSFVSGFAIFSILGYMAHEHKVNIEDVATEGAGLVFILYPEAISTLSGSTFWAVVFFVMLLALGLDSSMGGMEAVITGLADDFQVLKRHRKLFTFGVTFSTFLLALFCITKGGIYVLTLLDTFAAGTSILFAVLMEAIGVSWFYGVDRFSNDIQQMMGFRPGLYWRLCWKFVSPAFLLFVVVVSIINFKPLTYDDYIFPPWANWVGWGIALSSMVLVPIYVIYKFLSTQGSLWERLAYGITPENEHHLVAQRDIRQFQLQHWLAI

Serotonin 2A (5-HT2A) = Serotonin 2A (5-HT2A) (Homo sapiens, UniProt P28223); assay: NIMH-PDSP radioligand binding, 5-HT2A
Chain of Serotonin 2A (5-HT2A) (P28223 whole entry): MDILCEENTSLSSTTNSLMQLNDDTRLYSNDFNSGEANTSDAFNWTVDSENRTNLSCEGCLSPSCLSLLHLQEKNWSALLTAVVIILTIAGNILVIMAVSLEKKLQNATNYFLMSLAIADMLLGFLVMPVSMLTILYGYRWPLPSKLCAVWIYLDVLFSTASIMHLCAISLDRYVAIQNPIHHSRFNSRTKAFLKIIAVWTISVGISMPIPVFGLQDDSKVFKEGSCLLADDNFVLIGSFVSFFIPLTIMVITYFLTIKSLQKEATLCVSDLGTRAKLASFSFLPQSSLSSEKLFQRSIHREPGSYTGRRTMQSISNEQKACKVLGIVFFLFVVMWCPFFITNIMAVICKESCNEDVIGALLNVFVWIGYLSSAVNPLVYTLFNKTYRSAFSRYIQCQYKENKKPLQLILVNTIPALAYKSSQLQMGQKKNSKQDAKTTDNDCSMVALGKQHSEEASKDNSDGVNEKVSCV

[6] = target: μ- opioid receptors (MOR) (Homo sapiens, UniProt P35372); assay: NIMH-PDSP radioligand binding, MOR
Chain of μ- opioid receptors (MOR) (P35372 whole entry): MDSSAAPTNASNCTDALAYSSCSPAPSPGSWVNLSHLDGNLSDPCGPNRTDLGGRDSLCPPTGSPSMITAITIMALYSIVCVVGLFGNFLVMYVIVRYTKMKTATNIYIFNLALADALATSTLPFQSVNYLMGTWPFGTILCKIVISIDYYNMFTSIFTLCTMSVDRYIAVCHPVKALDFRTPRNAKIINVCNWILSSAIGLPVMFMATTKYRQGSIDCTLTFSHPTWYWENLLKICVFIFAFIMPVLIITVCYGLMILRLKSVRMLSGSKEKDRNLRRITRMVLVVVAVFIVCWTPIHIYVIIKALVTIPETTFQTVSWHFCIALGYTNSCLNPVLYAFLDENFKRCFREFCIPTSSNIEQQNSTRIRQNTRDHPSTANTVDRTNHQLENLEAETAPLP

[7] = target: Dopamine Transporter (DAT) (Homo sapiens, UniProt Q01959); assay: NIMH-PDSP radioligand binding, DAT
Chain of Dopamine Transporter (DAT) (Q01959 whole entry): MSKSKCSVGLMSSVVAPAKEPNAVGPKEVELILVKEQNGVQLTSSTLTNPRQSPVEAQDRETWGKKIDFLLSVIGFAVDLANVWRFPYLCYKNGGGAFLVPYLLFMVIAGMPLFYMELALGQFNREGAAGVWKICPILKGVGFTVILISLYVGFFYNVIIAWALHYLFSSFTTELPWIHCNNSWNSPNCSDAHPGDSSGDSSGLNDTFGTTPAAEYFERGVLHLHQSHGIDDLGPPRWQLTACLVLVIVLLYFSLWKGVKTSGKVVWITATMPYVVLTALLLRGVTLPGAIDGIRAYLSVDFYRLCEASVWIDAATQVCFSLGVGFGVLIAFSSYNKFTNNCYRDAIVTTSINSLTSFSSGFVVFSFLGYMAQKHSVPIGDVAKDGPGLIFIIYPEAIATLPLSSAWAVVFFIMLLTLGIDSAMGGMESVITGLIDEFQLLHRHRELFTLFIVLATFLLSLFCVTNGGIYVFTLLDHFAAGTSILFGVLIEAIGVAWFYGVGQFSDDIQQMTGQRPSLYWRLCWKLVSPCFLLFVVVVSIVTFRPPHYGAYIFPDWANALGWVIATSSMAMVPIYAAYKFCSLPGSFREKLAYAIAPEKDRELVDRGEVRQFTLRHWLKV

MES-induced seizures = assay: Maximal electroshock; type: in vivo, mice; conditions: for MES (30) N/F, animals active over tested: 30 mg/kg i.p.; for MES (100) N/F, animals active over tested: 100 mg/kg i.p.; for MES neuroprotective activity (in words): mouse, in vivo
In short: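 Mice received test compound i.p. at 30, 100 or 300 mg/kg in 0.01 ml/g and were tested at various intervals after dosing. Corneal electrodes primed with 0.5% tetracaine HCl electrolyte delivered 60 Hz alternating current, 50 mA, for 0.2 s. An animal counted as protected when the hindlimb tonic extensor component was abolished. Results are scored as animals protected over tested.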

mice = assay: Acute toxicity, minimal motor impairment; type: in vivo; conditions: for TOX (30) N/F, animals toxic over tested / TOX (100) N/F, animals toxic over tested / TOX (300) N/F, animals toxic over tested: rotorod; for TOX (30) N/F, animals toxic over tested: 30 mg/kg

Chain of Dopamine 2 (D2) (P14416 whole entry): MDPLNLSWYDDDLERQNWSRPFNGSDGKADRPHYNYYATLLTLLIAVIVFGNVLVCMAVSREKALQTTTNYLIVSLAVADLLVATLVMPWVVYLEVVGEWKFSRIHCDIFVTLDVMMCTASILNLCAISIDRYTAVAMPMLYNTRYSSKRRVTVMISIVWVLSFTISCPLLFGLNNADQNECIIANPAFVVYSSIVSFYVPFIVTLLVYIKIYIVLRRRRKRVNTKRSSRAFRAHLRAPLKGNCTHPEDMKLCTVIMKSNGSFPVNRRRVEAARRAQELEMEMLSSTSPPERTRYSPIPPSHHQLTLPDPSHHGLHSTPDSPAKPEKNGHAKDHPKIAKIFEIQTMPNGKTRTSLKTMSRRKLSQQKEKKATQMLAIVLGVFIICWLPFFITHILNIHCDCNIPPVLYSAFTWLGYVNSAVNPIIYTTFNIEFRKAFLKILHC

Row | Molecule | Ki (Dopamine 2 (D2)) [µM] | scMET (30) N/F, animals active over tested ([1]; 0.5 h) | scMET (30) N/F, animals active over tested ([1]; 4.0 h) | scMET (100) N/F, animals active over tested ([1]; 0.5 h) | scMET (100) N/F, animals active over tested ([1]; 4.0 h) | Ki (Dopamine 1 (D1)) [µM] | Ki (Sigma2) [µM] | Ki [3] [µM] | Ki (Sigma1) [µM] | Ki [4] [µM] | Ki [5] [µM] | Ki (Serotonin 2A (5-HT2A)) [µM] | Ki [6] [µM] | Ki [7] [µM] | MES (30) N/F, animals active over tested (MES-induced seizures; 0.5 h) | MES (30) N/F, animals active over tested (MES-induced seizures; 4.0 h) | MES (100) N/F, animals active over tested (MES-induced seizures; 4.0 h) | TOX comments (mice; 100 mg/kg, 0.5 h) | TOX comments (mice; 300 mg/kg, 0.5 h) | TOX (30) N/F, animals toxic over tested (mice; 0.5 h) | further results
1 | NC1(c2ccccc2)CC2CCC1C2 (stereo not drawn) [Compound 4a, 2-phenylbicyclo[2.2.1]heptan-2-amine] | > 10 | 0/1 0/1 | 0/1 0/1 | 0/1 0/1 | 0/1 0/1 | > 10 | 0.995 | > 10 | 2.2 | > 10 | > 10 | > 10 | > 10 | > 10 | 0/1 0/1 | 0/1 0/1 | 1/1 | Severe Tremors, Death following clonic seizure | Death | 0/4 | % inhibition of 1 nM [3H] (+)-MK-801 [2]: greater than 90%; IC50 [2]: 13.3 ± 0.63 µM; Ki [2]: 8.45 µM; TOX (30) N/F, animals toxic over tested (mice; 4.0 h): 0/2; TOX (100) N/F, animals toxic over tested (mice; 100 mg/kg, 0.5 h): 8/8; TOX (100) N/F, animals toxic over tested (mice; 100 mg/kg, 4.0 h): 0/2; TOX (300) N/F, animals toxic over tested (mice; 300 mg/kg, 0.5 h): 4/4 /
2 | NC1(c2ccc(F)cc2)CC2CCC1C2 (stereo not drawn) [Compound 4b, 2-(4-fluorophenyl)bicyclo[2.2.1]heptan-2-amine] | > 10 | 0/1 0/1 | 0/1 0/1 | 0/1 0/1 | 0/1 0/1 | > 10 | > 10 | > 10 | > 10 | > 10 | > 10 | > 10 | > 10 | > 10 | 0/1 0/1 | 0/1 0/1 | 0/3 | Severe Tremors, Clonic seizures | Death following clonic seizure | 0/4 | MES (100) N/F, animals active over tested (MES-induced seizures; 0.5 h): 3/3; TOX (30) N/F, animals toxic over tested (mice; 4.0 h): 0/2; TOX (100) N/F, animals toxic over tested (mice; 100 mg/kg, 0.5 h): 8/8; TOX (100) N/F, animals toxic over tested (mice; 100 mg/kg, 4.0 h): 0/4; TOX (300) N/F, animals toxic over tested (mice; 300 mg/kg, 0.5 h): 4/4 /
3 | c1ccc(C2(NCCN3CCCCC3)CC3CCC2C3)cc1 (stereo not drawn) [Compound 5a, 2-Phenyl-N-(2-(piperidin-1-yl)ethyl)bicyclo[2.2.1]heptan-2-amine] | > 10 | 0/1 0/1 | 0/1 0/1 | 0/1 0/1 | 0/1 0/1 | > 10 | > 10 | > 10 | > 10 | 0.876 | > 10 | 2.64 | > 10 | > 10 | 0/1 0/1 | 0/1 0/1 | 1/3 | Clonic seizures | Death | 0/4 | affinity for NMDA (in words) [2]: highest affinity for NMDA; % inhibition of 1 nM [3H] (+)-MK-801 [2]: greater than 90%; IC50 [2]: 7.86 ± 1.64 µM; Ki [2]: 5.28 µM; MES protection (in words) (MES-induced seizures; 100 mg/kg): MES neuroprotection activity; MES (100) N/F, animals active over tested (MES-induced seizures; 0.5 h): 3/3; MES neuroprotective activity (in words) (MES-induced seizures): greatest degree of protection from MES induced neural damage and death; toxicity profile (in words) (mice; mouse, in vivo): acceptable toxicity profile; TOX (30) N/F, animals toxic over tested (mice; 4.0 h): 0/2; TOX (100) N/F, animals toxic over tested (mice; 100 mg/kg, 0.5 h): 8/8; TOX (100) N/F, animals toxic over tested (mice; 100 mg/kg, 4.0 h): 0/4; TOX (300) N/F, animals toxic over tested (mice; 300 mg/kg, 0.5 h): 4/4 /
4 | c1ccc(C2(NCCN3CCOCC3)CC3CCC2C3)cc1 (stereo not drawn) [Compound 5c, N-(2-morpholinoethyl)-2-phenylbicyclo [2.2.1] heptan-2-amine] | > 10 | 0/1 0/1 | 0/1 0/1 | 0/1 0/1 | 0/1 0/1 | > 10 | > 10 | > 10 | > 10 | 0.988 | > 10 | > 10 | > 10 | 2.57 | 0/1 0/1 | 0/1 0/1 | 0/3 | Clonic seizures | Death following clonic seizure; also recorded: Clonic seizures | 0/4 | scMET (300) N/F, animals active over tested ([1]; 0.5 h): 0/1; scMET (300) N/F, animals active over tested ([1]; 4.0 h): 0/0; affinity for NMDA (in words) [2]: did not exhibit significant affinity; MES (100) N/F, animals active over tested (MES-induced seizures; 0.5 h): 2/3; MES neuroprotective activity (in words) (MES-induced seizures): displayed MES neuroprotective activity; TOX comments (mice; 300 mg/kg, 4 h): Death; TOX (30) N/F, animals toxic over tested (mice; 4.0 h): 0/2; TOX (100) N/F, animals toxic over tested (mice; 100 mg/kg, 0.5 h): 6/8; TOX (100) N/F, animals toxic over tested (mice; 100 mg/kg, 4.0 h): 0/4; TOX (300) N/F, animals toxic over tested (mice; 300 mg/kg, 0.5 h): 4/4; TOX (300) N/F, animals toxic over tested (mice; 300 mg/kg, 4.0 h): 1/1
5 | (+)-MK-801 [reference compound] | – | – | – | – | – | – | – | – | – | – | – | – | – | – | – | – | – | – | – | – | Kd ([2]; read-out: Kd for (+)-MK-801 binding, saturation conditions, homologous binding assay): 0.00175 µM; Ki ([2]; reference): 0.00136 µM
